Several values for one entry are separate records, joined by “and”; a condition that tells them apart may be missing. Identical values can stand only once. Entries after “also recorded” stand apart in the source; their conditions may differ.
Experiments:
[1] = Plasma pharmacokinetics of alisertib ECT; format: in vivo, human; conditions: for Tmax: human, plasma
In short: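 Adults with advanced non-haematologic cancers took oral enteric-coated tablets at 10–60 mg BID for 7 days, then 14 days off (21-day cycles). In cycle 1, plasma was sampled within 1 h before the morning dose and at 0.5–12 h post-dose on days 1 and 7. Further samples were taken 12–132 h after the day 7 evening dose. A validated LC-MS/MS assay and non-compartmental analysis were used. Geometric means were reported only for cohorts of at least 2 patients.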

[2] = Urine PK, renal clearance of alisertib; format: in vivo, human
In short: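 Urine was collected only from patients dosed at 40 mg BID or higher. Samples were taken pre-dose on day 1 and pooled over 0–12 h after the day 7 morning dose of the 7-day oral BID course. Renal clearance was derived from the day 7 collection in 12 patients (10 at 50 mg BID, 2 at 60 mg BID). Quantitation was by LC-MS/MS.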

[3] = system: advanced, non-hematologic malignancies; assay: Antitumor activity by RECIST version 1.1; format: in vivo, human
[4] = system: patients with advanced, non-hematologic malignancies
[5] = cited from earlier work
[6] = system: AAK inhibition in xenograft models; conditions: cited from earlier work
[7] = acidic solution; preclinical evaluations; cited from earlier work
[8] = steady-state (day 7), ECT, 20 mg BID (n = 3)
[9] = steady-state (day 7), ECT, 40 mg BID (n = 3)
[10] = steady-state (day 7), ECT, 50 mg BID (n = 11)
[11] = steady-state (day 7), ECT, 60 mg BID (n = 2)
[12] = human, in vivo, 7 days of each 21-day cycle

## COc1cc(Nc2ncc3c(n2)-c2ccc(Cl)cc2C(c2c(F)cccc2OC)=NC3)ccc1C(=O)O [alisertib]
[1]; BID dosing, all doses
  Overall mean peak/trough ratio: 2.2
[1]; RP2D of 50 mg BID, ECT
  Geometric mean steady-state trough concentration: > 1 µM
[1]; following BID dosing, all doses
  Accumulation ratio: 2.4
[1]; oral, 40 mg, Median Tmax (range), steady-state (day 7), ECT, 40 mg BID (n = 3)
  Tmax: 3 h
[1]; oral, 50 mg, Median Tmax (range), steady-state (day 7), ECT, 50 mg BID (n = 11)
  Tmax: 2.4 h
[1]; oral, 60 mg, Median Tmax (range), steady-state (day 7), ECT, 60 mg BID (n = 2)
  Tmax: 2.8 h
[1]; po, Overall median Tmax, oral ECT, all doses, range 0–11
  Tmax: ~3 h
[1]; steady-state (day 7), 10–60 mg BID
  Dose dependence of systemic exposure: increased with increasing doses
[1]; [8]
  Mean accumulation ratio (SD): 3.0 (1.0)
  Mean peak/trough ratio (SD): 2.1 (0.7)
[1]; [9]
  Mean accumulation ratio (SD): 2.3 (0.4)
  Mean peak/trough ratio (SD): 2.3 (1.4)
[1]; [10]
  Mean accumulation ratio (SD): 2.2 (0.9)
  Mean peak/trough ratio (SD): 2.3 (0.8)
[1]; [11]
  Mean accumulation ratio: 2.4
  Mean peak/trough ratio: 1.8
[2]; in vivo
  Renal clearance (in words): negligible
[2]; urine 0 to 12 h postdose day 7, 12 patients (50 and 60 mg BID)
  Renal clearance as share of apparent oral clearance: less than 0.1%
[3]; 16 response-evaluable patients
  Patients with stable disease: Nine patients achieved stable disease; also recorded: Nine patients had stable disease
  Responses by RECIST: No responses by RECIST were observed; also recorded: no complete or partial responses by RECIST were observed
[3]; N = 24
  Patients completing treatment for symptomatic deterioration: 21%
[3]; censored observations (*)
  Duration of stable disease, individual patients: 3.98 months and 1.28 months and 5.45 months and 6.93 months
[3]; not censored
  Duration of stable disease, individual patients: 5.59 months and 2.56 months and 3.48 months and 3.15 months and 8.31 months
[4]; 50 mg BID
  Patients with drug-related SAEs in the MTD cohort: 4 patients
[4]; 50 mg starting dose, not considered related to alisertib
  Patients who died during the first treatment cycle: 2 patients
[4]; ECT, × 7 days in a 21-day cycle
  Maximum tolerated dose (MTD): 50 mg BID
[4]; human, in vivo
  Patients in whom dose reductions were necessary: 21%
  Patients who discontinued treatment due to AEs: 29%
  Patients with any grade of drug-related central nervous system (CNS) AEs: 33%
  Patients with cycle 1 dose-limiting toxicity (grade 4 febrile neutropenia): 1 of 13
  Patients with dose reduction for neutropenia: 13%
  Patients with dose reduction for thrombocytopenia: 8%
  Patients with drug-related CNS AE dizziness: 2 n
  Patients with drug-related CNS AE hypersomnia: 5 n
  Patients with drug-related CNS AE memory impairment: 3 n
  Patients with drug-related grade 3 or higher gastrointestinal AEs: 25%
  Patients with drug-related grade 3 or higher hematologic AEs: 50%
  Patients with drug-related neutropenia: 50%
  Patients with treatment-related fatigue: 33%
[4]; human, in vivo, 7 days
  Alopecia, all-grade treatment-related AE: 10 (42) n (%)
  Anemia, all-grade treatment-related AE: 3 (13) n (%)
  Decreased appetite, all-grade treatment-related AE: 5 (21) n (%)
  Diarrhea, all-grade treatment-related AE: 10 (42) n (%)
  Diarrhea, grade ≥3 treatment-related AE: 2 (8) n (%)
  Fatigue, all-grade treatment-related AE: 8 (33) n (%)
  Fatigue, grade ≥3 treatment-related AE: 2 (8) n (%)
  Febrile neutropenia, all-grade treatment-related AE: 3 (13) n (%)
  Febrile neutropenia, grade ≥3 treatment-related AE: 3 (13) n (%)
  Hypersomnia, all-grade treatment-related AE: 5 (21) n (%)
  Leukopenia, grade ≥3 treatment-related AE: 9 (38) n (%)
  Memory impairment, all-grade treatment-related AE: 3 (13) n (%)
  Nausea, grade ≥3 treatment-related AE: 2 (8) n (%)
  Neutropenia, all-grade treatment-related AE: 12 (50) n (%)
  Neutropenia, grade ≥3 treatment-related AE: 11 (46) n (%)
  Oral candidiasis, all-grade treatment-related AE: 4 (17) n (%)
  Recommended phase 2 dose (RP2D): 50 mg BID
  Severity of CNS AEs (hypersomnia, memory loss, dizziness): 1–2 grade
  Stomatitis, all-grade treatment-related AE: 10 (42) n (%)
  Stomatitis, grade ≥3 treatment-related AE: 2 (8) n (%)
  Thrombocytopenia, all-grade treatment-related AE: 4 (17) n (%)
  Vomiting, all-grade treatment-related AE: 5 (21) n (%)
  Vomiting, grade ≥3 treatment-related AE: 2 (8) n (%)
[4]; [12]
  Leukopenia, all-grade treatment-related AE: 10 (42) n (%)
  Nausea, all-grade treatment-related AE: 10 (42) n (%)
[4]; in vivo
  Tolerability of dose level: poorly tolerated
[5]; 40 mg BID for 7 days, n = 14, 90% CI: 74.4–108.8%
  Estimated relative bioavailability (geometric mean ratio of steady state alisertib AUC0-τ) of ECT in reference to PIC: 90%
[5]; relative bioavailability analysis of phase 1 data
  Systemic exposures of ECT formulation compared with PIC formulation: generally similar
[6]; murine xenograft studies
  Concentration associated with saturating levels of pharmacodynamic (PD) activity: 1 µM
[6]; preclinical xenograft models
  Concentration associated with AAK inhibition and antitumor activity: 1 µM
[7]
  Solubility (in words): reduced solubility in acidic solution

Reference: article PMC4229392 (Investigational new drugs, 2014)
